Experiment [1] in a line: Cytotoxicity against human PC3 cells assessed as growth inhibition after 24 hrs by sulforhodamine B assay. The note with it: PC-3, 24 h. It is filed as functional, cell-based. An outline of the steps:
(§1)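 LNCaP and PC-3 were kept as monolayers in RPMI with 10% heat-inactivated FBS and penicillin/streptomycin at 37 °C in 5% CO2. Cells were seeded, left overnight, then treated at various concentrations in triplicate wells for 24 h. They were fixed with 10% TCA for 1 h at 4 °C and stained 10 min with 0.4% SRB in 1% acetic acid. Bound dye was solubilized in Tris-HCl and read at 564 nm. IC50 came from a Boltzmann sigmoidal nonlinear fit, as the mean of at least three experiments.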
(In general: Sulforhodamine B stains cellular protein and so reports cell mass.)

For a further experiment, the system named is LNCaP. As to the kind of experiment: Cytotoxicity against human LNCAP cells assessed as growth inhibition after 24 hrs by sulforhodamine B assay. It is filed as functional, cell-based. Summed up: as §1
The nature of experiment [2]: Cell cycle arrest in human PC3 cells assessed as accumulation at S phase at 0.2 uM after 48 hrs by propidium iodide staining-based flow cytometry (reference value: 6.9%). It is filed as functional. Particulars: PC-3. (In general: Flow cytometry measures light scatter and fluorescence of single cells or particles in a stream.)
In experiment [3] the test system is PC-3. The experiment in a line: Induction of apoptosis in human PC3 cells assessed as early apoptotic cells at 0.2 uM after 48 hrs by propidium iodide staining-based flow cytometry (reference value: 4.4%). It is filed as functional.
For experiment [4], the system named is PC-3. The experiment in a line: Induction of apoptosis in human PC3 cells assessed as viable cells at 0.2 uM after 48 hrs by propidium iodide staining-based flow cytometry (reference value: 91%). The format is functional. Particulars: PC-3, 48 h, read-out: Activity.
Experiment [5] deals with PC-3. As to the kind of experiment: Induction of apoptosis in human PC3 cells assessed as necrotic cells at 0.2 uM after 48 hrs by propidium iodide staining-based flow cytometry (reference value: 0.4%). The format is functional.
Experiment [6] in a line: Cell cycle arrest in human PC3 cells assessed as accumulation at G2/M phase at 0.2 uM after 48 hrs by propidium iodide staining-based flow cytometry (reference value: 25.1%). Particulars: PC-3. The format is functional.
The nature of experiment [7]: Cell cycle arrest in human PC3 cells assessed as accumulation at G0/G1 phase at 0.2 uM after 48 hrs by propidium iodide staining-based flow cytometry (reference value: 58%). It is filed as functional. Particulars: PC-3.
The nature of experiment [8]: Cell cycle arrest in human PC3 cells assessed as accumulation at sub G0/G1 phase at 0.2 uM after 48 hrs by propidium iodide staining-based flow cytometry (reference value: 1.6%). The format is functional. The note with it: PC-3.
For experiment [9], the system named is PC-3. As to the kind of experiment: Induction of apoptosis in human PC3 cells assessed as late apoptotic cells at 0.2 uM after 48 hrs by propidium iodide staining-based flow cytometry (reference value: 4.2%). It is filed as functional.

As usually defined, the IC50 is the midpoint of a concentration-inhibition curve. For `O=S(=O)(Nc1nnc(-c2ccc(C(F)(F)F)cc2)o1)c1ccc2ccccc2c1`, the results for the IC50 (in experiment [1]; with LNCaP) were 22.2 µM and 3.9 µM, respectively.

`O=S(=O)(Nc1nnc(-c2ccc(C(F)(F)F)cc2)o1)c1ccccc1`: the half-inhibitory concentration (IC50) in experiment [1] was 8.34 µM; in the experiment with LNCaP, 2.5 µM.

`O=C(Nc1nnc(-c2ccccc2)o1)c1ccc2ccccc2c1`: the values for the IC50 (in experiment [1]; in the experiment on LNCaP) were 26 µM and 32.3 µM, respectively.

`O=c1[nH]cc(F)c(=O)[nH]1` [FLUOROURACIL]: the 50% inhibitory concentration (IC50) (in experiment [1]; in the experiment on LNCaP) was 0.03 µM in each case.

With `O=C(Nc1nnc(-c2ccc3ccccc3c2)o1)c1ccc(C(F)(F)F)cc1`, the IC50 was found to be 11.1 µM in [1] and 6.55 µM in the experiment on LNCaP.

For `O=C(Nc1nnc(-c2ccccc2)o1)c1ccccc1`, the Activity amounted to 9% in experiment [2]; 13.2% with PC-3 [3]; 21.3% with PC-3 [5]; 21.2% in experiment [6]; 50.8% in experiment [7]; 12.1% in [8]. Moreover, the Activity in the experiment on PC-3 [9] is 15.8%. In the experiment with PC-3 [4], the viability at 0.2 µM was 49.7%. Also, the IC50 came out at 0.22 µM in experiment [1] and 1.33 µM with LNCaP.

As to `O=S(=O)(Nc1nnc(-c2ccc3ccccc3c2)o1)c1ccc2ccccc2c1`, the IC50 was determined as 47.8 µM in experiment [1] and 3.2 µM in the experiment on LNCaP.

Source of the values: ChEMBL document CHEMBL3797084, “Design and evaluation of novel oxadiazole derivatives as potential prostate cancer agents” (Bioorg Med Chem Lett, 2016).
